{"source": "ChEMBL document CHEMBL5230171", "about": "“Expanding the structure-activity relationships of alkynyl diphenylurea scaffold as promising antibacterial agents” (RSC Med Chem, 2023)", "key": {"[1]": {"test_system": "Staphylococcus aureus", "experiment": "Antibacterial activity against methicillin resistant Staphylococcus aureus NRS384 USA300 infected in Balb/c mouse model of skin infection assessed as healing administered topically twice daily for three consecutive days from day 4 to 6 and measured 24 hrs post last dose", "format": "functional, organism-based", "conditions": "route top, time 4.0 day", "outline": "(§1)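 Mice were anesthetized with 2,2,2-tribromoethanol and injected subcutaneously with 100 μL containing 2 × 10^9 CFU MRSA USA300 in 0.5% HPMC in saline. Topical treatment used a petroleum jelly vehicle, with a fusidic acid positive control. Lesions were photographed 24 h after the last dose. A ~1.5 cm2 skin patch (homogenized in 1 mL saline) and the spleen (in 0.5 mL) were serially diluted and plated on MSA at 37 °C overnight for CFU.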"}, "[2]": {"test_system": "Staphylococcus aureus", "experiment": "(§2) Antibacterial activity against methicillin resistant Staphylococcus aureus NRS384 USA300 infected in Balb/c mouse model of skin infection assessed as reduction in inflammation administered topically twice daily for three consecutive days from day 4 to 6 and measured 24 hrs post last dose", "format": "functional, organism-based", "conditions": "route top, time 4.0 day", "outline": "as §1"}, "[3]": {"test_system": "Staphylococcus aureus", "experiment": "as §2, with “bacterial burden in skin lesions” for “inflammation”", "format": "functional", "conditions": "route top; time 4 day", "outline": "as §1"}, "[4]": {"test_system": "Staphylococcus aureus", "experiment": "Induction of drug resistance in methicillin resistant Staphylococcus aureus NRS384 USA300 assessed as fold change in MIC measured from passage 5 to 14 by broth microdilution method", "format": "functional", "outline": "(§3)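 Multi-step resistance in MRSA USA300 over 14 consecutive passages, with rifampicin as the control antibiotic. The MIC was determined by broth microdilution at each passage. Resistance was defined as a greater than four-fold rise over the initial MIC.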"}, "[5]": {"test_system": "Staphylococcus aureus", "experiment": "Induction of drug resistance in methicillin resistant Staphylococcus aureus NRS384 USA300 assessed as fold change in MIC measured after 4 passages by broth microdilution method", "format": "functional", "outline": "as §3"}, "[6]": {"test_system": "Staphylococcus aureus", "experiment": "Antibacterial activity against methicillin resistant Staphylococcus aureus 123 assessed as inhibition of bacterial growth at 0.5 ug/ml incubated for 18 to 20 hrs by CLSI protocol based broth microdilution method", "format": "functional, organism-based", "conditions": "dose 0.5 µg/ml, time 18-20 hrs"}, "[7]": {"test_system": "Staphylococcus aureus", "experiment": "Antibacterial activity against methicillin resistant Staphylococcus aureus 384 assessed as inhibition of bacterial growth at 0.5 ug/ml incubated for 18 to 20 hrs by CLSI protocol based broth microdilution method", "format": "functional, organism-based", "conditions": "dose 0.5 µg/ml, time 18-20 hrs"}, "[8]": {"test_system": "Staphylococcus aureus", "experiment": "Antibacterial activity against methicillin resistant Staphylococcus aureus 119 assessed as inhibition of bacterial growth at 0.5 ug/ml incubated for 18 to 20 hrs by CLSI protocol based broth microdilution method", "format": "functional, organism-based", "conditions": "dose 0.5 µg/ml, time 18-20 hrs"}, "[9]": {"test_system": "Staphylococcus aureus", "experiment": "Antibacterial activity against methicillin resistant Staphylococcus aureus 385 assessed as inhibition of bacterial growth at 0.5 ug/ml incubated for 18 to 20 hrs by CLSI protocol based broth microdilution method", "format": "functional, organism-based", "conditions": "dose 0.5 µg/ml, time 18-20 hrs"}, "[10]": {"test_system": "Staphylococcus aureus", "experiment": "Antibacterial activity against methicillin resistant Staphylococcus aureus 386 assessed as inhibition of bacterial growth at 0.5 ug/ml incubated for 18 to 20 hrs by CLSI protocol based broth microdilution method", "format": "functional, organism-based", "conditions": "dose 0.5 µg/ml, time 18-20 hrs"}, "[11]": {"test_system": "Staphylococcus aureus", "experiment": "Antibacterial activity against vancomycin resistant Staphylococcus aureus 10 assessed as inhibition of bacterial growth at 0.5 ug/ml incubated for 18 to 20 hrs by CLSI protocol based broth microdilution method", "format": "functional, organism-based", "conditions": "dose 0.5 µg/ml, time 18-20 hrs"}, "[12]": {"test_system": "Staphylococcus aureus", "experiment": "Antibacterial activity against vancomycin resistant Staphylococcus aureus 12 assessed as inhibition of bacterial growth at 0.5 ug/ml incubated for 18 to 20 hrs by CLSI protocol based broth microdilution method", "format": "functional, organism-based", "conditions": "dose 0.5 µg/ml, time 18-20 hrs"}, "[13]": {"test_system": "Staphylococcus aureus", "experiment": "Antibacterial activity against vancomycin resistant Staphylococcus aureus 9 assessed as inhibition of bacterial growth at 0.5 ug/ml incubated for 18 to 20 hrs by CLSI protocol based broth microdilution method", "format": "functional, organism-based", "conditions": "dose 0.5 µg/ml, time 18-20 hrs"}, "[14]": {"test_system": "Staphylococcus aureus", "experiment": "Antibacterial activity against methicillin sensitive Staphylococcus aureus 107 assessed as inhibition of bacterial growth at 0.5 ug/ml incubated for 18 to 20 hrs by CLSI protocol based broth microdilution method", "format": "functional, organism-based", "conditions": "dose 0.5 µg/ml, time 18-20 hrs", "outline": "(§4)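 Staphylococcal and E. coli strains were diluted from a 0.5 McFarland suspension in cation-adjusted Mueller Hinton broth to ~5 × 10^5 CFU mL−1. They were incubated with serial dilutions of test agent in broth microdilution, and the MIC was recorded.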"}, "[15]": {"test_system": "Staphylococcus aureus", "experiment": "Antibacterial activity against methicillin sensitive Staphylococcus aureus 6538 assessed as inhibition of bacterial growth at 0.5 ug/ml incubated for 18 to 20 hrs by CLSI protocol based broth microdilution method", "format": "functional, organism-based", "conditions": "dose 0.5 µg/ml, time 18-20 hrs", "outline": "as §4"}, "[16]": {"experiment": "Cytotoxicity against African green monkey Vero cells assessed as tolerance by measuring cell viability upto 128 ug/ml incubated for 24 hrs by MTS assay relative to control", "format": "toxicity, cell-based", "conditions": "chlorocebus sabaeus, up to 128 µg/mL, read-out: Activity", "outline": "(§5)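 Vero or HaCaT cells were exposed to 32, 64 and 128 μg mL−1 compound in triplicate for 24 h at 37 °C, 5% CO2, with a DMSO control. MTS was then added for 4 h and OD490 read. Analysis used two-way ANOVA with Dunnett's post hoc test (p < 0.05).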"}, "[17]": {"experiment": "Cytotoxicity against human HaCaT cells assessed as tolerance by measuring cell viability at 64 ug/ml incubated for 24 hrs by MTS assay relative to control", "format": "toxicity, cell-based", "conditions": "at 64 µg/mL, read-out: Activity", "outline": "as §5"}, "[18]": {"test_system": "Vero", "experiment": "Cytotoxicity against African green monkey Vero cells assessed as reduction in cell viability at 64 ug/ml incubated for 24 hrs by MTS assay", "format": "toxicity, cell-based", "conditions": "chlorocebus sabaeus, dose 64 µg/ml", "outline": "as §5"}, "[19]": {"experiment": "Cytotoxicity against human HaCaT cells assessed as tolerance by measuring cell viability upto 128 ug/ml incubated for 24 hrs by MTS assay relative to control", "format": "toxicity, cell-based", "conditions": "up to 128 µg/mL, read-out: Activity", "outline": "as §5"}, "[20]": {"test_system": "Staphylococcus aureus", "experiment": "Antibacterial activity against methicillin resistant Staphylococcus aureus NRS384 USA300 assessed as inhibition of bacterial growth incubated for 18 to 20 hrs by CLSI protocol based broth microdilution method", "format": "functional", "conditions": "time 18-20 hrs", "outline": "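Broth microdilution against staphylococcal clinical isolates. Each strain was prepared as a 0.5 McFarland suspension and diluted in cation-adjusted Mueller Hinton broth to ~5 × 10^5 CFU mL−1. Serial dilutions of test agents in DMSO stock were incubated with the bacteria, and the MIC was recorded.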"}, "[21]": {"test_system": "Clostridioides difficile", "experiment": "Antibacterial activity against Clostridioides difficile ATCC BAA 1870 assessed as inhibition of bacterial growth incubated for 18 to 20 hrs by CLSI protocol based broth microdilution method", "format": "functional", "conditions": "time 18-20 hrs", "outline": "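C. difficile was diluted from a 0.5 McFarland suspension in BHI supplemented with hemin and vitamin K. It was incubated with serial dilutions of test agent in broth microdilution, and the MIC was recorded.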"}, "[22]": {"test_system": "Escherichia coli", "experiment": "Antibacterial activity against Escherichia coli JW55031 assessed as inhibition of bacterial growth incubated for 18 to 20 hrs by CLSI protocol based broth microdilution method", "format": "functional", "conditions": "time 18-20 hrs", "outline": "as §4"}}, "note": "Active and inactive are the calls of the source.", "data": [{"smiles": "CC(=O)O[C@H]1C[C@@]2(C)[C@@H](C[C@@H](O)[C@H]3[C@@]4(C)CC[C@@H](O)[C@@H](C)[C@@H]4CC[C@@]32C)/C1=C(\\CCC=C(C)C)C(=O)O", "note": "[FUSIDIC ACID]", "values": [{"measurement": "Activity", "setting": "[1]", "value": "Active"}, {"measurement": "Activity", "setting": "[2]", "value": "Active"}, {"measurement": "Activity", "setting": "[3]", "value": 1.5, "unit": "log10CFU/ml"}]}, {"smiles": "CO[C@H]1/C=C/O[C@@]2(C)Oc3c(C)c(O)c4c(O)c(c(/C=N/N5CCN(C)CC5)c(O)c4c3C2=O)NC(=O)/C(C)=C\\C=C\\[C@H](C)[C@H](O)[C@@H](C)[C@@H](O)[C@@H](C)[C@H](OC(C)=O)[C@@H]1C", "note": "[RIFAMPIN]", "values": [{"measurement": "fold change (FC)", "setting": "[4]", "value": 15}, {"measurement": "fold change (FC)", "setting": "[5]", "value": ">4"}]}, {"smiles": "C/C(=N\\NC(=N)N)c1ccc(NC(=O)Nc2ccc(C#CC3(N)CCCCC3)cc2)cc1", "values": [{"measurement": "Activity", "setting": "[6]", "value": "Active"}, {"measurement": "Activity", "setting": "[7]", "value": "Active"}, {"measurement": "Activity", "setting": "[8]", "value": "Active"}, {"measurement": "Activity", "setting": "[9]", "value": "Active"}, {"measurement": "Activity", "setting": "[10]", "value": "Active"}, {"measurement": "Activity", "setting": "[11]", "value": "Active"}, {"measurement": "Activity", "setting": "[12]", "value": "Active"}, {"measurement": "Activity", "setting": "[13]", "value": "Active"}, {"measurement": "Activity", "setting": "[14]", "value": "Active"}, {"measurement": "Activity", "setting": "[15]", "value": "Active"}, {"measurement": "viability at 24 h", "setting": "[16]", "value": 100, "unit": "%"}, {"measurement": "viability at 24 h, 64 ug/ml", "setting": "[17]", "value": 100, "unit": "%"}]}, {"smiles": "C/C(=N\\NC(=N)N)c1ccc(NC(=O)Nc2ccc(C#CC(C)(C)O)cc2)cc1", "values": [{"measurement": "Activity", "setting": "[6]", "value": "Active"}, {"measurement": "Activity", "setting": "[7]", "value": "Active"}, {"measurement": "Activity", "setting": "[8]", "value": "Active"}, {"measurement": "Activity", "setting": "[9]", "value": "Active"}, {"measurement": "Activity", "setting": "[10]", "value": "Active"}, {"measurement": "Activity", "setting": "[11]", "value": "Active"}, {"measurement": "Activity", "setting": "[12]", "value": "Active"}, {"measurement": "Activity", "setting": "[13]", "value": "Active"}, {"measurement": "Activity", "setting": "[14]", "value": "Active"}, {"measurement": "Activity", "setting": "[15]", "value": "Active"}, {"measurement": "Activity", "setting": "[18]", "value": "Non-Toxic"}, {"measurement": "viability at 24 h", "setting": "[19]", "value": 100, "unit": "%"}]}, {"smiles": "C/C(=N\\NC(=N)N)c1ccc(NC(=O)Nc2ccc(C#CC3CC3)cc2)cc1", "values": [{"measurement": "MIC", "setting": "[20]", "value": "≥ 64", "unit": "µg/mL"}, {"measurement": "MIC", "setting": "[21]", "value": "≥ 64", "unit": "µg/mL"}, {"measurement": "MIC", "setting": "[22]", "value": "≥ 64", "unit": "µg/mL"}]}]}
